Assay outcomes: PubChem, Johns Hopkins Ion Channel Center
Hits are enriched below; roughly 3.1% of the tested compounds scored in any of these assays.
KCNQ1 block: blocks the human KCNQ1 potassium channel | AID 2642 | B-score at 10 µM | P51787 | CHO-K1 KCNQ1, FluxOR thallium flux fluorescence; active compounds read high | 310,000 tested, 1.3% active;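 active = compounds whose thallium flux B-score, printed positive for inhibition, exceeds three library SD while starting fluorescence stays within three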;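 also: channel opened by potassium depolarization with thallium stimulus after 20 min compound exposure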
KCNK9 block: human KCNK9 channel inhibition. HEK293 KCNK9, FluxOR thallium flux fluorescence; active compounds read low. AID 488922. B-score at 10 µM. 310,000 tested, 1.2% active;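 active = ratio B-score over 3 SD below the library mean, with starting fluorescence within 5 SD of its mean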;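 also: negative B-score means less thallium flux so channel inhibition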
hERG rescue: hERG (human) protection from proarrhythmic block. AID 1511. activation (rescue from dofetilide block), less the hit threshold, % at 10 µM. 310,000 tested, 0.51% active. CHO-hERG, FluxOR thallium flux, dofetilide IC70 present;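 active = activation above the mean of controls blocked by dofetilide plus 5 SD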;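 also: thallium influx through hERG after potassium depolarization seen as dye fluorescence rise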
KCNQ1 pot: potentiators or activators of human KCNQ1 potassium channel | B-score at 10 µM | P51787 | AID 2648 | CHO-K1 KCNQ1, thallium flux FluxOR fluorescence; active compounds read high | 310,000 tested, 0.35% active;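 active = fluorescence ratio B-score, a plate-corrected score, at least three library SD, with initial intensity B-score within 5 SD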
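Assay system: CHO-K1 cells stably expressing KCNQ1. Medium: assay buffer for compound exposure, DMSO matched across wells. Timing: 37 °C overnight plating, 90-min dark dye load, 20-min compound pretreatment. Signal: kinetic FluxOR fluorescence, 10 s baseline plus 110 s post-stimulus.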
KCNK3 block: human KCNK3 channel inhibition, primary screen; O14649; CHO-KCNK3 thallium flux, FluxOR fluorescence; active compounds read low; B-score at 10 µM; 340,000 tested, 0.84% active; AID 602410;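 active = B-score under library mean minus 4 SD, starting fluorescence ratio at most library mean plus 5 SD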;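 also: more negative B-score means stronger inhibition of thallium flux through KCNK3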
Target sequence (O14649 whole entry, looked up): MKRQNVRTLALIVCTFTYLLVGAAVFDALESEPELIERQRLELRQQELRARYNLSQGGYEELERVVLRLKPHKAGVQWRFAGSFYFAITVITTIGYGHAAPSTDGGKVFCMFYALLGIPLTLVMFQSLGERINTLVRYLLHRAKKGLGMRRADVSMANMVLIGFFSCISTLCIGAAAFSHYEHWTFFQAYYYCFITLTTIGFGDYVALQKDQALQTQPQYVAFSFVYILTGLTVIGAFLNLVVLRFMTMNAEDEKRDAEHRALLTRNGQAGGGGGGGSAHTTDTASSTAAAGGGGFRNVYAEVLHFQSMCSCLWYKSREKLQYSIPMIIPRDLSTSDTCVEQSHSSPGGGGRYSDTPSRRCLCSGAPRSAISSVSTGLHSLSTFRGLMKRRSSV
KCNK9 block conf: confirmation of human KCNK9 potassium channel inhibitors | shares compounds with KCNK9 block | HEK293 KCNK9 cells, FluxOR thallium flux fluorescence | inhibition, % at 10 µM | 4,900 tested, 43% active | AID 492992;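 active = thallium signal inhibited by more than 5 SD of the compound-free buffer control wells, on both duplicate plates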;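 also: 0% = assay buffer control wells without compound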
Kir21 sel: mouse Kir2.1 off-target activity of KCNK9 modulators. Kir2.1 cells, FluxOR thallium flux fluorescence. inhibition, % at 10 µM. AID 492993. shares compounds with KCNK9 block. 4,900 tested, 4% active;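 active = thallium signal drop more than 5 SD beyond the mean of the no-compound control wells, seen in both duplicate plates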;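 also: signal is fluorescence rise after thallium addition divided by baseline fluorescence; plate controls were assay buffer only for no effect and full block by chlorpromazine control for full effect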
HEK293 Tl ctr: second check of KCNK9 modulator effects in non-induced HEK293 cells | FluxOR thallium flux | shares compounds with KCNK9 block | inhibition, % at 10 µM | 4,900 tested, 40% active;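 active = thallium signal drop beyond 5 SD of the untreated control mean, on both duplicate plates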;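 also: plate controls were buffer only IC0 wells for no effect and SID17386958 at its maximal inhibitory level for full effect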
KCNK3 confirm: human KCNK3 channel inhibition, confirmation assay | AID 651638 | CHO-KCNK3 thallium flux, FluxOR fluorescence; 0% buffer, 100% carvedilol maximal block | ratio percent of control, % at 10 µM | 2,400 tested, 99% active | shares compounds with KCNK3 block;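 active = ratio percent of control, averaged over triplicates, above buffer control mean plus 5 SD, cut at about 64% in these data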;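 also: ratio is the fluorescence rise from min to max over baseline after thallium stimulus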
KCNK3 uninduced: counter-screen for KCNK3 inhibitors: effect in non-induced cells; AID 651747; shares compounds with KCNK3 block; non-induced KCNK3 parental cells, FluxOR thallium flux; active compounds read low; thallium flux ratio (lower = more inhibition) at 10 µM; 2,400 tested, 40% active;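 active = thallium flux ratio, averaged over three wells, more than 5 SD below the buffer control mean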;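 also: host cells are CHO cells without KCNK3 induction; ratio is peak minus trough fluorescence over baseline then normalized to buffer controls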
An asterisk follows results filed as active; i = inactive; nt = not tested or not shown.

SMILES	KCNQ1 block	KCNK9 block	hERG rescue	KCNQ1 pot	KCNK3 block	KCNK9 block conf	Kir21 sel	HEK293 Tl ctr	KCNK3 confirm	KCNK3 uninduced
O=C1CCN(Cc2ccccc2)C(=S)N1	nt	nt	nt	nt	i	nt	nt	nt	nt	nt
CC1(C)Cc2cccc(Oc3cc(NN4CCCCC4)c([N+](=O)[O-])cc3[N+](=O)[O-])c2O1	6*	-14*	-7	i	-12*	56%*	i	40%*	88*	i
CC(Oc1ccc(-c2ccccc2)c(F)c1)c1ccn(S(=O)(=O)c2ccc(F)cc2)n1 (centres undefined)	i	-10*	-14	i	-12*	57%*	i	42%*	106*	i
O=C(NCc1ccccc1)C1=C[C@@H](c2ccccc2)C[C@@H](OCc2ccc(CO)cc2)O1	i	i	-15	i	i	nt	nt	nt	nt	nt
CSc1nc(N2CCN(c3ccccc3Cl)CC2)c2ccccc2n1	i	-14*	-12	i	i	60%*	i	34%*	104*	i
COc1ccc(C)cc1NS(=O)(=O)c1ccc2c(c1)N(C)CCO2	i	i	1	i	i	nt	nt	nt	nt	nt
O=C(/C=C/c1ccco1)NC(=S)Nc1cccc(-c2nc3ccccc3s2)c1	i	i	-11	i	i	i	i	i	nt	nt
Cc1ccc(C)c(N2N=C(C(=O)OCC(=O)N(C)c3ccccc3)CCC2=O)c1	nt	nt	nt	nt	i	nt	nt	nt	nt	nt
O=c1cc(N2CCCCC2)c(-c2ccccc2)nn1Cc1c(Cl)cccc1Cl	9*	-10*	-10	i	-8.8*	52%*	i	25%*	98*	0.15*
Cc1ccc(C(=O)OCC(=O)N2C(C)CCCC2C)cc1S(=O)(=O)N1CCCCC1 (centres undefined)	i	i	-9	i	i	nt	nt	nt	nt	nt
CCOC(=O)c1c(S(=O)(=O)Nc2ccc(F)cc2C)c(C)n(C)c1C	i	-14*	-1	i	-9.5*	64%*	i	26%*	116*	i
COC(=O)c1c(C)oc(C)c1S(=O)(=O)NC(c1ccccc1)c1ccccc1	i	i	-2	i	i	nt	nt	nt	nt	nt
COc1cccc(NCc2cc(=O)oc3cc(C)c(C(C)C)cc23)c1	i	i	-8	i	i	nt	nt	nt	nt	nt
Cc1cc(NS(=O)(=O)c2c(C(=O)N3CCOCC3)c(C)n(C)c2C)ccc1Br	i	i	-5	i	i	nt	nt	nt	nt	nt
CCOc1ccc(C(=O)Nc2ccc(S(=O)(=O)N3CCN(C)CC3)cc2)cc1	i	i	-3	i	i	nt	nt	nt	nt	nt
Cc1cccc2cc(CN(Cc3cccs3)Cc3nnnn3Cc3ccccc3)c(=O)[nH]c12	i	-13*	-3	i	-11*	29%*	i	28%*	88*	i
Cc1cc(C)nc(NC(=NCCc2c[nH]c3ccccc23)NC(=O)c2ccco2)n1	i	-15*	-21	i	-9*	30%*	i	i	135*	0.15*
CC(C)(C)n1nnnc1C(c1ccccn1)N(Cc1ccccc1)Cc1ccc(Cl)cc1 (centres undefined)	i	-16*	0	i	-9.2*	60%*	i	46%*	100*	0.15*
COc1cccc(OCCn2cc(C(=O)c3ccco3)c3ccccc32)c1	i	-15*	-18	i	-12*	52%*	i	i	119*	0.14*
O=C(Cc1ccccc1)NC1CCSc2ccccc21 (centres undefined)	i	i	-11	i	i	nt	nt	nt	nt	nt
CCCCNC(=S)NNC(=O)c1nn(C)cc1Cl	i	i	-11	i	i	nt	nt	nt	nt	nt
COc1cccc(CC2(CO)CCCN(Cc3ccccc3Cl)C2)c1 (centres undefined)	i	i	-5	i	i	nt	nt	nt	nt	nt
